From publication PMC6076386 (Biochemistry, 2017)
“Also recorded” adds a separate entry of the source.

Legend:
[1] = system: thrombin ABE I region 65–84; conditions: cited from earlier work
[2] = target: Wild Type PPACK-IIa (human plasma thrombin), ABE I (Homo sapiens, UniProt P00734); experiment: 2D 1H-15N HSQC NMR titration, wild-type PPACK-thrombin; assay type: binding; conditions: native PAR3 sequence, 15N-D54 and 15N-F47, PPACK-IIa; pH 6.5, 25 °C
Outline: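 Human plasma thrombin blocked with PPACK (4:1 inhibitor:enzyme, 37 °C, 30 min), buffer-exchanged into 25 mM H₃PO₄, 150 mM NaCl, 0.2 mM EDTA, 10% D₂O, pH 6.5, 25 °C. ¹⁵N-labeled PAR3(44–56) held at 50 μM while thrombin (starting 210 μM) was serially diluted, spanning 4:1 to 0.1:1 ratios. Chemical-shift changes were fitted with a ligand-normalized quadratic for K_D. At least triplicate; Monte-Carlo errors assumed 10% dilution error.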

thrombin ABE I = conditions: cited from earlier work
PAR3 (Homo sapiens) = PAR3 (Homo sapiens) (UniProt O00254); experiment: fluorescence titration; conditions: cited from earlier work

hirudin [reference compound]
HDX-MS binding region [1]: both bind to the thrombin ABE I region 65–84

PAR3 (^44Q N T ^15F E E F P L S ^15D I E[56]) [PAR3 (44–56)]
HDX-MS binding region [1]: both bind to the thrombin ABE I region 65–84 | binding affinity by 15N-HSQC NMR titration [2]: binding affinities could not be determined; also recorded: bound too tightly to thrombin | binding by X-ray crystallography (thrombin ABE I): confirmed to bind in a specific manner to thrombin ABE I

Thrombin (from UniProt P00734)
Kd (PAR3 (Homo sapiens)): 2000 nM
